# Assay results: ChEMBL document CHEMBL1777771, “Efficient synthesis and chiral separation of 11C-labeled ibuprofen assisted by DMSO for imaging of in vivo behavior of the individual isomers by positron emission tomography” (Bioorg Med Chem, 2011)
# Legend:
# Assay type in all cases: ADME, organism-based
# Conditions in all cases: in vivo, 0.5 h; call rule not given here
# [1] = tested on: Plasma; assay: Drug level in mouse plasma assessed as radioactivity of [11C]-ibuprofen at 70 to 125 MBq, iv after 30 mins by HPLC analysis
# Method in brief: (§1)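 Normal mice, 20–25 g, n = 3 per isomer; iv dose <0.43 nmol. Decapitated at 30 min. Heparinized blood centrifuged to plasma; plasma radioactivity counted in a dose calibrator as % dose/mL. Plasma deproteinized with 2 volumes of ethanol and filtered, then run on chiral reversed-phase OJ-RH HPLC with radiodetection. Peaks identified by co-injected unlabeled ibuprofen; fractions decay- and baseline-corrected; mean ± SD.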
# [2] = tested on: Plasma; assay: Drug level in mouse plasma assessed as (R)-[11C]-ibuprofen level at 70 to 125 MBq, iv after 30 mins by HPLC analysis; method in brief: as §1
# [3] = tested on: Urinary bladder; assay: Biodistribution in mouse bladder at 9 to 12 MBq, iv after 30 mins by PET analysis
# Method in brief: (§2)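 Normal male BALB/c mice, 6–7 wk, under isoflurane with a heating pad. Each enantiomer given as a 0.2 mL iv bolus (<0.18 nmol) diluted in saline. PET acquired for 30 min in 13 frames and reconstructed by FBP without attenuation correction. Regional radioactivity taken from VOI analysis of time-activity curves.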
# [4] = tested on: Mus musculus; assay: Biodistribution in LPS treated BALB/c mouse anti-collagen antibody-induced arthritis model ankle of hindlimb at 9 to 12 MBq, iv after 30 mins by PET analysis relative to normal mouse
# Method in brief: (§3)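 Male BALB/c mice, 6–7 wk. Arthritis induced with an iv anti-type II collagen mAb cocktail (1.5 mg), then ip LPS (30 μg) on day 3; mice used 4 days after LPS with a score of 3 in each limb. Enantiomer given as an iv bolus (<0.18 nmol, in saline). Dynamic PET for 30 min under isoflurane. VOIs drawn on ankles and heart; SUV time-activity curves. Each mouse received both isomers 5 h apart.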
# [5] = tested on: Plasma; assay: Drug level in mouse plasma assessed as (S)-[11C]-ibuprofen level at 70 to 125 MBq, iv after 30 mins by HPLC analysis; method in brief: as §1
# [6] = tested on: Mus musculus; assay: Biodistribution in mouse cerebrum at 9 to 12 MBq, iv after 30 mins by PET analysis; method in brief: as §2
# [7] = tested on: Heart; assay: Biodistribution in LPS treated BALB/c mouse anti-collagen antibody-induced arthritis model heart at 9 to 12 MBq, iv after 30 mins by PET analysis; method in brief: as §3
# [8] = tested on: Plasma; assay: Drug level in mouse plasma assessed as fraction of metabolites level at 70 to 125 MBq, iv after 30 mins by HPLC analysis; method in brief: as §1
# [9] = tested on: Plasma; assay: Drug level in mouse plasma assessed as [11C]-ibuprofen level at 70 to 125 MBq, iv after 30 mins by HPLC analysis; method in brief: as §1
# [10] = tested on: Liver; assay: Biodistribution in mouse liver at 9 to 12 MBq, iv after 30 mins by PET analysis; method in brief: as §2
# [11] = tested on: Mus musculus; assay: Biodistribution in LPS treated BALB/c mouse anti-collagen antibody-induced arthritis model arthritic joints at 9 to 12 MBq, iv after 30 mins by PET analysis; method in brief: as §3
# [12] = tested on: Kidney; assay: Biodistribution in mouse kidney at 9 to 12 MBq, iv after 30 mins by PET analysis; method in brief: as §2
# [13] = tested on: Plasma; assay: Drug level in mouse plasma at 70 to 125 MBq, iv after 30 mins by HPLC analysis; method in brief: as §1
Compound,Drug uptake [1] [%ID/ml],Drug uptake [2] [%],Drug uptake [3],fold change (FC) [4],Drug uptake [5] [%],Drug uptake [6],Drug uptake [7],Drug uptake [8] [%],Drug uptake [9] [%],Drug uptake [10],Drug uptake [11],Drug uptake [12],Drug uptake [13] [%ID/ml]
CC(C)Cc1ccc([C@H]([11CH3])C(=O)O)cc1,6.2,0.78,Active,> 2,65,Active,Not Active,34,66,Active,Active,Active,8.9
CC(C)Cc1ccc([C@@H]([11CH3])C(=O)O)cc1,5.9,23,Active,> 2,52,Active,Not Active,25,75,Active,Active,Active,8.3
